Here are results for 6 compounds from paper PMC11040122 (Heliyon, 2024).

The subject of one test is SlSCP-2. To be noted: read-out: IC50 values reported for natural compounds; cited from earlier work.
The test system of a further test is Sf9 cells. In words: In vitro toxicity / cell growth inhibition rate. Particulars: MTT assay, 72 h of treatment. The format is cell-based, Spodoptera frugiperda. In short, it runs like this: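 Sf9 cells (2 × 10^4 cells/mL) in Grace's medium with 10 % FBS, exposed in triplicate to test compound (0.5–100 μM, from DMSO stocks); DMSO negative control. Incubated at 30 °C, humidified, no CO2, for 3–5 days until control wells near confluent. MTT (5 mg/mL) added for 4 h at 30 °C, formazan dissolved in DMSO, A570 read. IR = (1 − At/Ac) × 100; mean ± SD.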

With `CCCCCCCCCCCCCCCCCC(=O)O` [stearic acid], the IC50 with SlSCP-2 was 39.8 µM.
In the case of `CCCCCCCCCCCCCCCC(=O)O` [palmitic acid], the concentration for half-maximal inhibition (IC50) with SlSCP-2 is 59.1 µM.
Consider `COc1c(O)cc2oc3cc(O)c(CC=C(C)C)c(O)c3c(=O)c2c1CC=C(C)C` [Alpha-mangostin], for which the “%IR At 100 μM (percent inhibition of cell growth rate)” value in the test with Sf9 cells was 52.18%.
Turning to `CCCCC/C=C\C/C=C\C/C=C\C/C=C\CCCC(=O)O` [arachidonate], in the test with SlSCP-2, the IC50 was 18.1 µM.
`CC(C)CCC[C@@H](C)[C@H]1CC[C@H]2[C@@H]3CC=C4C[C@@H](O)CC[C@]4(C)[C@H]3CC[C@]12C` [cholesterol]: the IC50 in the test with SlSCP-2 was 50.1 µM.
As for `CCCCCCCC/C=C\CCCCCCCC(=O)O` [oleic acid], in the test on SlSCP-2, the IC50 was 24.4 µM.

A word on the IC50: it is the point on the concentration scale where inhibition reaches its midpoint.
